{"data": "Published values pooled from the literature", "target": "Tyrosine-protein kinase FRK (FRK, Homo sapiens, UniProt P42685)", "note": "Lines come from different studies, so protocols differ."}
{"Compound": "O=C(Nc1ccc(Oc2ccc(F)cc2)cc1)N1CCc2ncccc2[C@H]1c1ccc(F)cc1", "read-out": "cell-free assay", "technique": "competition with immobilised ligand", "concentration": "1 µM", "remaining binding [%]": 93}
{"Compound": "Cc1cnn2ncc(-c3ccnc(N(C)C)n3)c2c1", "read-out": "binding", "technique": "competition with immobilised ligand", "concentration": "1 µM", "remaining binding [%]": 100}
{"Compound": "O=C(NCCCN1CCOCC1)c1ccc(Nc2nccc(-c3cc4ccccc4s3)n2)cc1", "read-out": "binding", "technique": "competition with immobilised ligand", "concentration": "1 µM", "remaining binding [%]": 99}
{"Compound": "C[C@@H](c1ccc(-n2cnc3c(N)ncnc32)cc1)N1CCc2nn(C)c(Cc3ccccc3)c2C1=O", "read-out": "binding", "technique": "competition with immobilised ligand", "concentration": "0.1 µM", "remaining binding [%]": 91}
{"Compound": "O=C(NCCCN1CCOCC1)c1ccc(Nc2ncc(Cl)c(-c3ccc(Cl)s3)n2)cc1", "read-out": "binding", "technique": "competition with immobilised ligand", "concentration": "1 µM", "remaining binding [%]": 100}
{"Compound": "CN1CCN(c2cnc3c(C4CCN(C(=O)c5ccc(OC(F)(F)F)cc5N)CC4)ncnc3c2)CC1", "read-out": "cell-free assay", "technique": "competition with immobilised ligand", "concentration": "1 µM", "remaining binding [%]": 100}
{"Compound": "FC(F)(F)Oc1cccc(-c2cnc3ccc(-c4ccncc4)nn23)c1", "read-out": "cell-free assay", "technique": "competition with immobilised ligand", "concentration": "5 µM", "remaining binding [%]": 59}
{"Compound": "CCN1CCN(Cc2ccc(C(=O)Nc3ccc(C)c(Oc4ccc5c(c4)CC(=O)N5)c3)cc2C(F)(F)F)CC1", "read-out": "binding", "technique": "competition with immobilised ligand", "concentration": "1 µM", "remaining binding [%]": 13}
{"Compound": "c1cnn2ncc(-c3ccnc(N4CCC45COC5)n3)c2c1", "read-out": "binding", "concentration": "1 µM", "remaining binding [%]": 82}
{"Compound": "O=C(Nc1cnc(Oc2ccc(F)cc2)nc1)N1CCc2ncccc2[C@@H]1c1ccc(F)cc1", "read-out": "cell-free assay", "technique": "competition with immobilised ligand", "concentration": "1 µM", "remaining binding [%]": 98}
{"Compound": "CN(c1nccc(-c2cnn3ncccc23)n1)C1CC1", "read-out": "binding", "concentration": "1 µM", "remaining binding [%]": 85}
{"Compound": "Nc1c(C(=O)NCc2ccc(C(=O)NCCCC3CCCCC3)cc2)cnn1-c1ccccc1", "read-out": "cell-free assay", "technique": "competition with immobilised ligand", "concentration": "0.1 µM", "remaining binding [%]": 100}
{"Compound": "N[C@@H]1CCN(c2nccc(-c3cnn4ncccc34)n2)C1", "read-out": "binding", "concentration": "1 µM", "remaining binding [%]": 97}
{"Compound": "C=CC(=O)N1CCC(C(=O)NCC(=O)N2CCN(c3nc(-c4cnc(N)nc4C(F)F)nc(N4CCOCC4)n3)CC2)CC1", "read-out": "binding", "technique": "competition with immobilised ligand", "concentration": "1 µM", "remaining binding [%]": 100}
{"Compound": "CN(C)c1nccc(-c2cnn3ncccc23)n1", "read-out": "binding", "technique": "competition with immobilised ligand", "concentration": "1 µM", "remaining binding [%]": 100}
{"Compound": "CS(=O)(=O)N1CCCC(NC(=O)[C@H](CCC2CCCCC2)NC(=O)c2ccc(CNc3ncnc4c3nnn4-c3ccccc3)cc2)C1 (stereo partly shown)", "read-out": "cell-free assay", "technique": "competition with immobilised ligand", "concentration": "0.1 µM", "remaining binding [%]": 60}
{"Compound": "C[C@@H]1CCN(c2nccc(-c3cnn4ncccc34)n2)C1", "read-out": "binding", "concentration": "1 µM", "remaining binding [%]": 100}
{"Compound": "CNC(=O)[C@@H]1CC[C@@H](n2c(-c3ccc4cnccc4c3)nc3ccc(C(=O)NCc4cccc(C(N)=O)c4)cc32)C1", "read-out": "binding", "technique": "competition with immobilised ligand", "concentration": "1 µM", "remaining binding [%]": 100}
{"Compound": "Nc1cnc(N2CCc3cc(S(=O)(=O)Nc4c(F)cc(Cl)cc4F)cc(N4CCCC4=O)c32)nc1", "read-out": "cell-free assay", "technique": "competition with immobilised ligand", "concentration": "1 µM", "remaining binding [%]": 62}
{"Compound": "O=C(NCC1CCOCC1)c1n[nH]cc1NC(=O)c1c(F)cccc1F", "read-out": "binding", "technique": "competition with immobilised ligand", "concentration": "1 µM", "remaining binding [%]": 100}
{"Compound": "O=C(c1ccc(Nc2ncc(Cl)c(-c3ccc(Cl)s3)n2)cc1)N1CCC(N2CCCC2)CC1", "read-out": "binding", "technique": "competition with immobilised ligand", "concentration": "1 µM", "remaining binding [%]": 97}
{"Compound": "C[C@@H](c1cccc(C#N)c1)n1cc(Cl)cc(C(N)=O)c1=N", "read-out": "cell-free assay", "technique": "competition with immobilised ligand", "concentration": "1 µM", "remaining binding [%]": 100}
